rRNA inh HTS – inhibitors of bacterial rRNA selective over humanized ribosomes; hit rate 1.6% among 350,000; GFP signal change (wild-type ribosome), % (concentration not given with the values); E. coli WT GFP vs humanized-ribosome RFP mutants, fluorescence, 24 h; hits give low values; DMSO median 0, no signal -100;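 active means significant combined selectivity score with lowered wild-type GFP, culture density cut under 30%, mutant RFP and density less affected; inactive means any of these conditions unmet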
CFTR F508del cor – CFTR F508del correction in bronchial cells. CFBE cells, YFP halide quenching; stimulated with forskolin plus potentiator P3; % fluorescence drop versus neutral controls. activity (quench increase), % at 7.58 µM. hit rate 0.36% among 350,000;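 active means mean added fluorescence quench of at least 8% versus neutral control, with both replicates also reaching 8%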;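 further: cells transiently co-express mutant CFTR-F508del with the halide-sensitive YFP; corrector assay measuring rescue of mutant channel to the surface after 24 h compound exposure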
ERAP1 inh – blocks human ERAP1 aminopeptidase activity; Q9NZ08; recombinant ERAP1, Leu-AMC fluorescence, 60 min; inhibition, % at 10.7 µM; hit rate 0.15% among 340,000; AID 652197;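 active means mean replicate inhibition of at least 30%, or all replicates individually reaching that 30% level; inactive means mean below 30% and not every replicate reaching it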
S100A4 MyoIIA – S100A4-myosin IIA interaction inhibition; P26447; S100A4/TAMRA-MyoIIA peptide fluorescence polarization; inhibition, % at 10.7 µM; hit rate 0.14% among 360,000; AID 652163;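 active means mean inhibition of at least 70% across replicates, with every replicate also reaching that level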
Target sequence (P26447 whole entry, looked up): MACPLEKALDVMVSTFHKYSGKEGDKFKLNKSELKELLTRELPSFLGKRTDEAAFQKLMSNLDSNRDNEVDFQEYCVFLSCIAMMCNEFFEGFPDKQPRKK
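incubation = readout 5 min after mixing, signal stable up to 60 min | system = S100A4 monomer protein | buffer or medium = HEPES pH 7.2 with CaCl2, KCl, NaCl, DTT, Triton | benchmarks = neutral control DMSO, positive control TFP | also added = fluorescent myosin IIA peptide, 5 nM | compound dosing = one concentration per compound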
SIRT5 block – blocks human SIRT5 desuccinylation of peptide | Q9NXA8 | Purified SirT5, succinyl-peptide AMC, trypsin-coupled fluorescence | inhibition, % at 15 µM | hit rate 1.1% among 330,000 | AID 652115; in the data active means inhibition above about 15%
Target sequence (Q9NXA8 whole entry, looked up): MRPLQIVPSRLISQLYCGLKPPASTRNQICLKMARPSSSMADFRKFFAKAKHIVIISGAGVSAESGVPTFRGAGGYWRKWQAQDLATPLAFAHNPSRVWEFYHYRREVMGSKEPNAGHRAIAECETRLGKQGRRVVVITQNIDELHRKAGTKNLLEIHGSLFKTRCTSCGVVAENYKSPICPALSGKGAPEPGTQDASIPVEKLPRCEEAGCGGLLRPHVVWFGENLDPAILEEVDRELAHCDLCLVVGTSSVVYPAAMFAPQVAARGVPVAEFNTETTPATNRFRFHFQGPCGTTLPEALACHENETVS
A number is an active result; . = inactive; / = no result given; ! = not confirmed by another sample. In the library only some 3.1% were active in any assay of this set; here they are far more common.

SMILES | rRNA inh HTS | CFTR F508del cor | ERAP1 inh | S100A4 MyoIIA | SIRT5 block
CC(=O)Nc1cccc(NC(=O)CSc2nc3ccccc3o2)c1 | / | / | . | . | /
N#CC1=C2N=C(N)c3ccccc3N2C2=C(C(=O)CCC2)C1c1ccc(F)cc1 (stereo not given) | -31.6 | . | . | . | .
COc1cccc(/C=N/Nc2nc(N3CCCC3)nc(N3CCCC3)n2)c1O | -18 | . | . | . | .
CCOc1ccc(C=NNc2ccc(S(=O)(=O)Nc3ccccc3C(=O)O)cc2[N+](=O)[O-])cc1 | / | . | . | . | 20.2
O=C(c1ccc(F)cc1F)N1CCCC(c2nc(-c3ccc(F)cc3)no2)C1 (stereo not given) | -21.5 | . | . | . | /
CC(C)C#Cc1cnc2c(c1)C(=O)N([C@H](C)CO)C[C@@H](C)[C@@H](CN(C)C(=O)CCN1CCCCC1)O2 | . | . | . | . | .
COc1ccc(S(=O)(=O)N(C)C[C@@H]2Oc3c(NC(=O)Nc4cccc5ccccc45)cccc3C(=O)N([C@@H](C)CO)C[C@@H]2C)cc1 | . | . | . | . | .
NC(=O)NC(c1ccc(Cl)cc1)c1ccccc1Cl (stereo not given) | -35 | . | . | . | .
Cc1ccc2ncnc(Nc3ccc(C)c(C)c3)c2c1 | -27.4 | . | . | . | .
c1coc(-c2nnc(-c3ccco3)nn2)c1 | . | . | . | . | 17.6
C[C@@H]1CN([C@@H](C)CO)C(=O)c2cc(C#CC3CCCCC3)cnc2O[C@H]1CN(C)S(=O)(=O)c1cccc(F)c1 | / | . | . | . | 22
COc1ccc(-c2cc(-c3cc(F)ccc3O)[nH]n2)cc1OC | -33 | . | . | . | .
CC(C)C#Cc1ccc([C@H]2[C@@H](CO)N3C(=O)CN(C(=O)C4CCCCC4)C[C@H]23)cc1 | . | . | . | . | .
Cc1cccc(C)c1NC(=O)CSc1nnc(NC(=O)c2ccccc2C(=O)O)s1 | . | . | 45 | . | .
COc1ccccc1CCC(=O)Nc1ccc2c(c1)c(=O)n(C)n2C | . | . | 38 | . | .
COCC(=O)N(C)C[C@@H]1Oc2ncc(C3=CCCC3)cc2C(=O)N([C@H](C)CO)C[C@H]1C | . | . | . | . | .
NS(=O)(=O)c1ccc(NC(=O)Nc2ccccc2)cc1 | . | . | / | . | .
CCCC(=O)Nc1ccc2c(c1)C(=O)N(C)C[C@@H](OC)[C@H](C)CN(Cc1cc(-c3ccccc3)on1)[C@H](C)CO2 | . | . | . | . | /
C[C@H]1CN([C@@H](C)CO)C(=O)c2cc(C#CC3CCCCC3)cnc2O[C@@H]1CN(C)C(=O)Nc1ccccc1 | . | . | / | . | 15
COc1cccc(CN2CC(C(=O)N3CCCCCCC3)CCC2=O)c1 (stereo not given) | . | . | . | . | .
C[C@H]1CN([C@@H](C)CO)C(=O)CCCn2nncc2CO[C@@H]1CN(C)C(=O)CCCN(C)C | . | . | . | . | 22
S=C(c1ccc(-c2ccc(Br)cc2)o1)N1CCCCC1 | . | . | . | . | .
CC(NCc1ccc(S(N)(=O)=O)cc1)C(=O)Nc1cc([N+](=O)[O-])ccc1Cl (stereo not given) | -20.8 | . | . | . | .
CC(=O)Nc1ccc(NC(=O)C(C)OC(=O)C2(c3ccc(Cl)cc3)CCCC2)cc1 (stereo not given) | . | / | . | . | .
O=C(C[C@@H]1CC[C@@H](NC(=O)CCN2CCCCC2)[C@@H](CO)O1)NCc1ccc(Cl)c(Cl)c1 | . | . | . | . | .
SMILES | rRNA inh HTS | CFTR F508del cor | ERAP1 inh | S100A4 MyoIIA | SIRT5 block
CCCCCN(C(=O)CCC(=O)OCC(=O)c1ccc(CCC)cc1)c1c(N)n(CCCC)c(=O)[nH]c1=O | . | . | . | . | 30
COC(CNC(=O)c1ccc2nc(-c3cccs3)c(-c3cccs3)nc2c1)OC | -22 | . | . | . | .
Cc1ccc(-c2cnc3c(c2)C(=O)N([C@@H](C)CO)C[C@@H](C)[C@H](CN(C)C(=O)CN(C)C)O3)cc1 | . | . | / | . | .
C[C@@H]1CN([C@@H](C)CO)C(=O)c2cccc(NC(=O)C3CCOCC3)c2O[C@@H]1CN(C)Cc1ccc(C(=O)Nc2ccccc2N)cc1 | . | . | . | 79 | .
CC(C)Cc1cc(C(=O)N2CCC(N3CCC(C(=O)N4CCCC4)CC3)CC2)n[nH]1 | / | . | . | . | .
Cc1cc(NC(=O)CCC(=O)N(Cc2ccc(F)cc2)C(C(=O)NC2CCCC2)c2ccco2)no1 (stereo not given) | . | . | . | . | .
CSC1=NSC2=NC(=O)/C(=C/c3coc4ccccc4c3=O)C(=N)N12 | . | . | . | . | .
Cc1nnsc1-c1onc(C)c1C(=O)Nc1cc(Cl)cc(Cl)c1 | . | . | / | . | .
COc1cccc(N=Nc2ccc3cccnc3c2O)c1 | . | 8.3 | . | . | .
COc1ccc(OC)c(NC(=O)COc2ccc(S(=O)(=O)N3CCCC3)cc2)c1 | . | . | . | . | .
CC(c1ccc(Cl)cc1)n1c(-c2ccc3ccccc3n2)n[nH]c1=S (stereo not given) | . | . | . | . | .
Cc1ccccc1OCC(O)Cn1c(Br)nc2c1c(=O)n(C)c(=O)n2C (stereo not given) | . | . | . | . | .
COc1ccccc1-n1c(-c2ccccc2)c[n+]2c1CCc1ccccc1-2 | . | . | . | . | 112!
C[C@@H]1CCCCO[C@H](CN(C)Cc2ccccc2)[C@H](C)CN([C@@H](C)CO)C(=O)c2cc(NC(=O)CCC(F)(F)F)ccc2O1 | . | . | / | / | /
COc1ccc(CC(=O)NCC(=O)N/N=C/c2c[nH]c3ccccc23)cc1 | -37 | . | . | . | .
C[C@H]1CN([C@@H](C)CO)C(=O)Cc2cc(NS(=O)(=O)c3cn(C)cn3)ccc2O[C@@H]1CN(C)Cc1ccc(C(=O)Nc2ccccc2N)cc1 | . | . | . | . | /
COc1ccccc1OCc1ccc(C(=O)Nc2cc(OC)c(OC)c(OC)c2)o1 | -22 | . | . | . | .
O=C1CN(S(=O)(=O)Cc2ccccc2)C[C@H]2[C@@H](c3ccc(C#Cc4ccccc4)cc3)[C@H](CO)N12 | . | . | . | . | 16
CCCCN1C(=O)C(O)(CC(=O)c2ccco2)c2cc(Br)ccc21 (stereo not given) | . | . | . | . | .
COc1ccc(C#Cc2ccc([C@H]3[C@H]4CN(C(C)=O)CC(=O)N4[C@H]3CO)cc2)cc1 | . | . | / | . | .
